17 molecules from PubChem BioAssay can be followed below.

Test [1] in a line: S. cerevisiae growth inhibition in permissive medium (OD615), pilot counter-assay for S. cerevisiae lifespan shortening project, permissive growth control (AID 705;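 active = growth inhibition above 25% in both replicates, a cutoff set 3 SD above the mean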). The conditions noted are these: OD615, 24 h, at 10 µM, hits give high values. Put shortly:
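System: S. cerevisiae with engineered DeaD lifespan system / Measured by: absorbance (optical density) at 615 nm / Read-out: reduction in yeast growth (OD615) / Times: 4 h cell pre-growth, 24 h exposure at 30 °C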

Test [2] is described as follows: S. cerevisiae growth inhibition in restrictive medium, OD615, pilot screen, restrictive growth control, yeast lifespan reduction project (AID 706;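 active = growth inhibition above a set limit, 3 SD over mean compound inhibition, in both replicates, cut at about 43% in these data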;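 note: modified DeaD lifespan yeast strain shifted to restrictive glucose medium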). The conditions noted are these: OD615, 48 h, at 10 µM, hits give high values. The essentials:
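System: Engineered S. cerevisiae DeaD strain | Buffer or medium: Glucose-based CSMM-D restrictive medium | Schedule: 4 h pre-incubation, 48 h exposure at 30 °C | Technique: Optical density at 615 nm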

Test [3] can be described thus: doxorubicin toxicity protection in MRP-1 cells – H69AR cells, CellTiter-Glo, duplicate, MRP-1 activator project, pilot screen (AID 807).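 Note: compound pretreatment 18-22 h then 72 h combined with doxorubicin; 0% = doxorubicin alone and 100% = vehicle without doxorubicin.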 As to conditions: H69AR viability with doxorubicin, CellTiter-Glo luminescence; at 10 µM; hits give high values. (In general: ATP-based viability assays read luminescence as a measure of living cells.)
The nature of test [4]: viability of HCT116 without oncogenic beta-catenin – human colon tumor cells, pilot screen (AID 823;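 active = cell viability at or below a set limit in both duplicate runs, the limit being the all-compound median minus 4 SD, cut at about 23% in these data, passing the limit was not always enough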;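 note: 0% = wells killed by 20 µM Hyamine and 100% = untreated DMSO cell wells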). As to conditions: HCT116 beta-catenin knockout viability, CellTiter-Glo, 60 h; at 10 µM; hits give low values.
Test [5] is described as follows: viability of PTEN-null HCT116 cells – cell-based, HCT116 clonal line, CellTiter-Glo, pilot screen (AID 824;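 active = viability at or below 27.92% in each of two runs, the all-compound median minus 4 SD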;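 note: 0% = 20 µM Hyamine control and 100% = vehicle cell control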). The conditions noted are these: HCT116 PTEN-deleted viability, 60 h, at 10 µM, hits give low values.
The nature of test [6]: RAM pathway blockade in budding yeast – dse1pr::URA3 reporter, 5-FOA selection, pilot screen (AID 869;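 active = inhibition over a set limit, the all-compound mean plus 3 SD, in both replicate runs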;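 note: 0% = DMSO wells with no growth and 100% = 10 µM 1-NA-PP1 with full growth; RAM network block rescues cells from 5-FOA so hits raise OD615 growth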). The conditions noted are these: S. cerevisiae dse1pr::URA3 5-FOA growth, OD615, 2 d; at 10 µM; hits give high values; strain carries analog-sensitive mutant Cbk1 kinase.
A short description of test [7]: RAM signaling pathway blockade in yeast – S. cerevisiae, Pdr1DBD-CYC8 efflux-inhibited sensitized strain, primary screen (AID 1298;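 active = RAM network inhibition above 8.4% in each of two replicates, 3 SD over the compound average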;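 note: 0% = DMSO untreated cells without growth and 100% = 10 µM 1-NA-PP1 full growth; higher means more yeast growth rescued from 5-FOA killing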). The conditions noted are these: S. cerevisiae cbk1-as DSE1-URA3 strain, 5-FOA growth OD615, 2 d; at 50 µM; hits give high values.

The term viability denotes a read-out of living cells in per cent, often relative to untreated cells. As a reminder, the inhibition is the change of the read-out against control, counted positive when it falls.

A number with no mark means an inactive call. Inconclusive results are not listed. Active and inactive are the calls of the source.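 Rule for the calls, unless noted: active = viability increase at or above a cutoff of the median across tested compounds plus 3 SD (cut at about 8.5% in these data, passing the limit was not always enough); inconclusive = some gains above the cutoff, reason not given; inactive = the rest.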

Consider `COC(=O)c1c(NC(=O)CCCC(=O)O)sc(C)c1C`, for which the growth inhibition in test [1] was -6.98%; in test [2] it was 3.54%. In addition, in test [3], the viability increase was -3.07%. Moreover, the viability in test [4] was 91.8%; in test [5], 87.9%. In test [6], the inhibition was 0.305%. Moreover, the RAM network inhibition in test [7] is 3.63%.

For `O=C(NCCc1ccccc1)C1CCN(S(=O)(=O)c2cccnc2)CC1`, the figures for the growth inhibition in test [1] and in test [2] were -7.37% and 0.25%, respectively. Also, the viability increase in test [3] was -0.16%. The viability is 104% in test [4] and 94.8% in test [5]. For the same molecule, the inhibition in test [6] was 1.88%. Further, the RAM network inhibition in test [7] is 1.62%.

Take `Nn1c(SCc2ccccc2)nnc1-c1ccco1`: the growth inhibition in test [1] is -8.86%; in test [2], 3.38%. Besides, the viability increase in test [3] is -3.7%. Also, the viability was 99.2% in test [4] and 93% in test [5]. Moreover, the inhibition in test [6] was 0.67%. The RAM network inhibition in test [7] is -1.12%.

Turning to `CN(C)S(=O)(=O)c1ccc(C(=O)Nc2ccc(OCC(=O)N3CCOCC3)cc2)cc1`, the growth inhibition in test [1] is 0.98%; in test [2] it was -1.1%. Further, the viability increase in test [3] is -1.5%. Further, the viability in test [4] is 97.7%; in test [5], 97.9%. In test [6], the inhibition was 2.33%. Further, the RAM network inhibition in test [7] was 0.86%.

For `COC(=O)c1cn(NC(=O)CC2CCCCC2)c(=O)c2ccccc12`, the results for the growth inhibition in test [1] and in test [2] were 7.57% and 1.75%, respectively. In test [3], the viability increase is 0.01%. The values for the viability in test [4] and in test [5] were 94% and 91.7%, respectively. Moreover, the inhibition in test [6] was 0.24%. For the same molecule, the RAM network inhibition in test [7] is 2.22%.

`c1ccc(CN2CCN(c3nc4ccccc4n4cnnc34)CC2)cc1`: the growth inhibition in test [1] is -4.76%; in test [2] it was -16.2%. The viability increase in test [3] is -1.7%. In addition, the viability is 94.8% in test [4] and 86% in test [5]. Further, in test [6], the inhibition was 0.625%. Besides, the RAM network inhibition in test [7] was 2.12%.

Take `CCOc1ccc(C2NC(=O)c3n[nH]c(C)c32)cc1` (centres undefined): the growth inhibition is -3.56% in test [1] and 8.35% in test [2]. For the same molecule, in test [3], the viability increase is 1.63%. The viability is 107% in test [4] and 103% in test [5]. In addition, in test [6], the inhibition is 1.07%. Moreover, in test [7], the RAM network inhibition was 0.36%.

On to `COc1ccccc1C(=O)N1CCN(c2cccc(Cl)c2)CC1`, for which the growth inhibition is -9.06% in test [1] and -12.8% in test [2]. Besides, the viability increase in test [3] is -4.63%. Moreover, the viability in test [4] is 15.4% (active); in test [5] it was 20% (active). The inhibition in test [6] is 2.75%. Further, in test [7], the RAM network inhibition was 2.22%.

`CCc1ccc(N(CC(=O)NC2CCCCC2)S(=O)(=O)c2c(C)noc2C)cc1`: the values for the growth inhibition in test [1] and in test [2] were -9.43% and -2.85%, respectively. For the same molecule, the viability increase in test [3] was -1.23%. Besides, the results for the viability in test [4] and in test [5] were 92.2% and 92.3%, respectively. Further, in test [6], the inhibition is 2.05%. Moreover, in test [7], the RAM network inhibition was 4.91%.

Regarding `CCOC(=O)C1=C(C)Nc2nc(C)nn2C1c1ccc(OC)c(OC)c1` (centres undefined), the growth inhibition in test [1] is -6.55%; in test [2], -3.96%. The viability increase in test [3] is -3.45%. Moreover, the viability in test [4] was 99.5%; in test [5], 102%. Moreover, the inhibition in test [6] was 0.77%. The RAM network inhibition in test [7] was 0.06%.

Consider `COc1ccc(CCNC(=O)c2c(O)c3c([nH]c2=O)CCCC3)cc1`, for which the growth inhibition in test [1] is -0.92%; in test [2], -15.2%. The viability increase in test [3] was -0.72%. Further, the viability in test [4] is 97.1%; in test [5] it was 90%. The inhibition in test [6] is 1.77%. Also, the RAM network inhibition in test [7] is 4.09%.

As for `CC(C)n1c(C(O)c2ccc3c(c2)OCO3)nc2ccccc21` (centres undefined), the growth inhibition was -1.25% in test [1] and 0.5% in test [2]. For the same molecule, the viability increase in test [3] is 0.4%. Further, the results for the viability in test [4] and in test [5] were 94.8% and 90.9%, respectively. Also, the inhibition in test [6] was 0.905%. Moreover, the RAM network inhibition in test [7] is 2.89%.

Regarding `CCC(=O)N1CCc2cc(Br)cc(S(=O)(=O)NCCN3CCOCC3)c21`, the growth inhibition in test [1] was -4.99%; in test [2] it was -8.08%. Besides, the viability increase in test [3] was 0.03%. In addition, the viability in test [4] was 101%; in test [5] it was 98.4%. In test [6], the inhibition was 1.71%. Also, the RAM network inhibition in test [7] was 1.49%.

Regarding `CCOc1ccc(OCC)c(NS(=O)(=O)c2cccc3nsnc23)c1`, the figures for the growth inhibition in test [1] and in test [2] were -13.8% and -21.1%, respectively. Moreover, in test [3], the viability increase is -2.5%. The results for the viability in test [4] and in test [5] were 88.8% and 98%, respectively. For the same molecule, the inhibition in test [6] is 2.63%. Also, in test [7], the RAM network inhibition is 3.41%.

For the molecule `CCCCn1cc(C(C)(C)C)c(C#N)c1NC(C)=O`, the growth inhibition in test [1] is -21.7%; in test [2] it was -4.88%. The viability increase in test [3] was -1.24%. The figures for the viability in test [4] and in test [5] were 97.8% and 98.8%, respectively. Further, the inhibition in test [6] was 1.43%. Further, the RAM network inhibition in test [7] was 5.33%.

Take `CCOC(=O)N1CCN(c2c(N3CCc4ccccc43)c(=O)c2=O)CC1`: the values for the growth inhibition in test [1] and in test [2] were -9.63% and 14.6%, respectively. Moreover, the viability increase in test [3] is -1.52%. The viability is 105% in test [4] and 100% in test [5]. The inhibition in test [6] is 2.05%. Moreover, the RAM network inhibition in test [7] is -0.74%.

In the case of `COCC(C)NC(=O)NC1(C(F)(F)F)Oc2ccc(Cl)cc2O1` (centres undefined), the growth inhibition is -10% in test [1] and -25.1% in test [2]. The viability increase in test [3] was -5.78%. Further, the viability is 32.7% in test [4] and 38% in test [5]. In test [6], the inhibition was 0.985%. Moreover, the RAM network inhibition in test [7] was 4.1%.
